Reference: ChEMBL document CHEMBL4350993, “Dipropargyl substituted diphenylpyrimidines as dual inhibitors of monoamine oxidase and acetylcholinesterase” (Eur J Med Chem, 2019)
Active and inactive are the calls of the source. The rule behind the calls is not given here.

Columns and labels:
Acetylcholinesterase = Acetylcholinesterase (Electrophorus electricus, UniProt O42275); assay: Inhibition of electric eel AChE assessed as reduction in production of H202 using acetylcholine as substrate incubated for 15 mins followed by substrate addition by horse radish peroxidase/Amplex red reagent based fluorescence assay
[1] = biological target: T1, Amine oxidase [flavin-containing] B (Homo sapiens, UniProt P27338); assay: (§1) Inhibition of human recombinant microsomal MAO-B expressed in baculovirus infected BTI-TN-5B1-4 cells assessed as reduction in production of H202 using p-tyramine as substrate incubated for 30 mins followed by substrate addition by horse radish peroxidase/Amplex red reagent based fluorescence assay; assay type: cell-based
T1 sequence (P27338 whole entry): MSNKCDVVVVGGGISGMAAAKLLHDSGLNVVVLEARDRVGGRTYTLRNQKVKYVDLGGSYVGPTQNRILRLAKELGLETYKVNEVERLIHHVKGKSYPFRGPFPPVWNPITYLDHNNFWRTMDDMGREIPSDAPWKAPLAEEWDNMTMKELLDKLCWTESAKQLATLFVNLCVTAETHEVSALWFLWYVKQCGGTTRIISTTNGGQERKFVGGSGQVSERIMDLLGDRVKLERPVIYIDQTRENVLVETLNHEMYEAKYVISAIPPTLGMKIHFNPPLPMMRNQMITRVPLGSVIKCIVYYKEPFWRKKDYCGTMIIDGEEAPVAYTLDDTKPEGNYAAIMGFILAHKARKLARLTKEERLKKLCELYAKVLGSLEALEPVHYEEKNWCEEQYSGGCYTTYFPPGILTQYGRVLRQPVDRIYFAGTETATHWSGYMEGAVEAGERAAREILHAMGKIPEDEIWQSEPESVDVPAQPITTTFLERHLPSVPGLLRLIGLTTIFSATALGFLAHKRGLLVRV

Homo sapiens = species on record: Homo sapiens; assay: Selectivity index, ratio of IC50 for human recombinant microsomal MAO- A expressed in baculovirus infected BTI-TN-5B1- 4 cells using p-tyramine as substrate to IC50 for human recombinant microsomal MAO- B expressed in baculovirus infected BTI-TN-5B1- 4 cells using p-tyramine as substrate by horse radish peroxidase/Amplex red reagent based fluorescence assay
Outline: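 Recombinant hMAO-A (1.1 µg) or hMAO-B (7.5 µg) preincubated with inhibitor over a concentration range for 30 min at 37 °C in 0.05 M sodium phosphate, pH 7.4. Reaction started with 1 mM p-tyramine, 200 µM Amplex Red and 1 U/mL HRP (final concentrations). H₂O₂ was read by fluorescence (ex 545/em 590 nm) after 30 min dark incubation. Background without enzyme was subtracted; vehicle served as control.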

[2] = biological target: T2, Amine oxidase [flavin-containing] A (Homo sapiens, UniProt P21397); assay: Inhibition of human recombinant microsomal MAO-A expressed in baculovirus infected BTI-TN-5B1-4 cells assessed as reduction in production of H202 using p-tyramine as substrate incubated for 30 mins followed by substrate addition by horse radish peroxidase/Amplex red reagent based fluorescence assay; assay type: cell-based
T2 sequence (P21397 whole entry): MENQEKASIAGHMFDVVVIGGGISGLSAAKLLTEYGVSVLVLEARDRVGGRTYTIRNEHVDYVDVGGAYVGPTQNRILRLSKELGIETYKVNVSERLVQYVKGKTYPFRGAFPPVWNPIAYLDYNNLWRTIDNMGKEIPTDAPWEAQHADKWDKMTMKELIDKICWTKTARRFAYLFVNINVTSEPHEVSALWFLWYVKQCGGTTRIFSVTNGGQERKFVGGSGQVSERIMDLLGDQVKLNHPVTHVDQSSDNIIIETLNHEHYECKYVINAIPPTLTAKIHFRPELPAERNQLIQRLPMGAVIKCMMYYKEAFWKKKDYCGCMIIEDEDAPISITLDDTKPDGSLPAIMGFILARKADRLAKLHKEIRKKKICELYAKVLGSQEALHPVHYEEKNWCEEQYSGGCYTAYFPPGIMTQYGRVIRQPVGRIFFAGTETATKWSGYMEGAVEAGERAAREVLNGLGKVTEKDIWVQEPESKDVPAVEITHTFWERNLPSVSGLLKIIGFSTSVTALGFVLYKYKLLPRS

[3] = biological target: T2, Amine oxidase [flavin-containing] A; assay: as §1, with “MAO- A” for “MAO-B”, “BTI-TN-5B1- 4” for “BTI-TN-5B1-4”, “H202 at 50 uM” for “H202”; settings: 0.5 h
Outline: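 Recombinant hMAO-A (1.1 µg protein) preincubated 30 min at 37 °C with test compound in 0.05 M sodium phosphate, pH 7.4. Reaction started with (final) 200 µM Amplex Red, 1 U/mL HRP and 1 mM p-tyramine. After 30 min in the dark, H2O2 read by fluorescence (ex 545/em 590 nm) at 37 °C. Background without enzyme subtracted; vehicle control.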

[4] = Cytotoxicity against human SH-SY5Y cells assessed as cell viability at 25 uM measured after 24 hrs by MTT assay relative to control; assay type: cell-based; settings: read-out: Activity
Outline: (§2)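 SH-SY5Y cells, about 10,000/well, grown 24 h in DMEM/F-12 with 10% FBS, horse serum and 1% penicillin. Exposed to compound at 1, 5 or 25 μM for 24 h, serum-free, at 37 °C, 5% CO2. MTT added, 4 h at 37 °C, formazan dissolved in DMSO, OD read at 595 nm. Viability expressed relative to control.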

[5] = Metal chelating activity of the compound assessed as formation of Fe3+ complex at 50 uM by UV-vis spectrophotometric analysis
Outline: (§3)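 Absorption spectra recorded by UV–vis spectrophotometry for compound alone (50 μM final) and with CuSO₄, FeSO₄ or FeCl₃ (50 μM final); chelation judged from spectral change.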

SH-SY5Y [6] = assay: Neuroprotective activity against 6-OHDA induced toxicity in human SH-SY5Y cells assessed as cell viability at 5 uM preincubated for 4 hrs followed by 6-OHDA addition and measured after 24 hrs by MTT assay (reference value: 48.52 %); assay type: functional; settings: read-out: Activity
SH-SY5Y [7] = assay: Neuroprotective activity against 6-OHDA induced toxicity in human SH-SY5Y cells assessed as cell viability at 25 uM preincubated for 4 hrs followed by 6-OHDA addition and measured after 24 hrs by MTT assay (reference value: 48.52 %); assay type: functional; settings: read-out: Activity
[8] = Octanol/water partition coefficient, logP of compound; assay type: physicochemical
SH-SY5Y [9] = assay: Inhibition of ROS generation in human SH-SY5Y cells at 1 uM measured after 24 hrs by DCF-DA dye based fluorescence assay relative to control; assay type: functional
Outline: (§4)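 SH-SY5Y cells, about 10,000/well, grown 24 h in DMEM/F-12 with 10% FBS, horse serum and 1% penicillin. Washed with PBS, then exposed to compound without FBS for 24 h (1, 5, 25 μM). Rinsed three times in PBS, loaded with H2DCF-DA (50 μM) for 30 min at 37 °C, rinsed again. Fluorescence read at ex 478 / em 518 nm.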

[10] = Metal chelating activity of the compound assessed as formation of Fe2+ complex at 50 uM by UV-vis spectrophotometric analysis; outline: as §3
[11] = Cytotoxicity against human SH-SY5Y cells assessed as cell viability at 5 uM measured after 24 hrs by MTT assay relative to control; assay type: cell-based; settings: read-out: Activity; outline: as §2
[12] = Metal chelating activity of the compound assessed as formation of Cu2+ complex at 50 uM by UV-vis spectrophotometric analysis; outline: as §3
[13] = Cytotoxicity against human SH-SY5Y cells assessed as cell viability at 1 uM measured after 24 hrs by MTT assay relative to control; assay type: cell-based; settings: read-out: Activity; outline: as §2
[14] = biological target: Acetylcholinesterase (Electrophorus electricus) (UniProt O42275); assay: Reversible inhibition of electric eel AChE assessed as recovery of enzyme activity at 10 times IC50 using acetylcholine as substrate relative to control
SH-SY5Y [15] = assay: Neuroprotective activity against 6-OHDA induced toxicity in human SH-SY5Y cells assessed as cell viability at 1 uM preincubated for 4 hrs followed by 6-OHDA addition and measured after 24 hrs by MTT assay (reference value: 48.52 %); assay type: functional; settings: read-out: Activity
[16] = biological target: Acetylcholinesterase (Electrophorus electricus) (UniProt O42275); assay: Reversible inhibition of electric eel AChE assessed as recovery of enzyme activity at 0.1 times IC50 using acetylcholine as substrate relative to control
[17] = biological target: Acetylcholinesterase (Electrophorus electricus) (UniProt O42275); settings: at 1 to 5 µM
[18] = biological target: Acetylcholinesterase (Electrophorus electricus) (UniProt O42275); assay: Reversible inhibition of electric eel AChE assessed as recovery of enzyme activity at 100 times IC50 using acetylcholine as substrate relative to control
SH-SY5Y [19] = assay: Inhibition of ROS generation in human SH-SY5Y cells at 5 uM measured after 24 hrs by DCF-DA dye based fluorescence assay relative to control; assay type: functional; outline: as §4
[20] = biological target: Acetylcholinesterase (Electrophorus electricus) (UniProt O42275); assay: Reversible inhibition of electric eel AChE assessed as recovery of enzyme activity at IC50 using acetylcholine as substrate relative to control
SH-SY5Y [21] = assay: Inhibition of ROS generation in human SH-SY5Y cells at 25 uM measured after 24 hrs by DCF-DA dye based fluorescence assay relative to control; assay type: functional; outline: as §4

Sequence of Acetylcholinesterase (Electrophorus electricus) (O42275 24-633 limits assumed): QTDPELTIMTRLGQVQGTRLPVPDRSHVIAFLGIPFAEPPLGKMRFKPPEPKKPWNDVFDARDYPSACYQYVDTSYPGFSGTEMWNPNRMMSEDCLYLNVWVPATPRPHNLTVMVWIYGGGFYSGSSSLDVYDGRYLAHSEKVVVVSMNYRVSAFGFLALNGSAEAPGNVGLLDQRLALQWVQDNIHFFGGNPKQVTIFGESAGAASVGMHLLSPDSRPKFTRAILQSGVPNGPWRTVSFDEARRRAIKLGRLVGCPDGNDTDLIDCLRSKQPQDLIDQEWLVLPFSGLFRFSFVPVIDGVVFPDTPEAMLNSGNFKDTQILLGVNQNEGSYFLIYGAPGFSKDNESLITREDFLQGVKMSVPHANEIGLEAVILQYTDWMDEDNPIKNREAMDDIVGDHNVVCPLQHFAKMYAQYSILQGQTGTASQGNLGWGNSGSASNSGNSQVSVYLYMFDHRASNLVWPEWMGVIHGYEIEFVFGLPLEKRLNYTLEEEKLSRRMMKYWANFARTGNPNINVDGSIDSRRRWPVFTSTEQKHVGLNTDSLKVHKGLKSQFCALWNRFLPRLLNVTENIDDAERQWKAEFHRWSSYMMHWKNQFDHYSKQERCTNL
Sequence of Acetylcholinesterase (O42275 whole entry): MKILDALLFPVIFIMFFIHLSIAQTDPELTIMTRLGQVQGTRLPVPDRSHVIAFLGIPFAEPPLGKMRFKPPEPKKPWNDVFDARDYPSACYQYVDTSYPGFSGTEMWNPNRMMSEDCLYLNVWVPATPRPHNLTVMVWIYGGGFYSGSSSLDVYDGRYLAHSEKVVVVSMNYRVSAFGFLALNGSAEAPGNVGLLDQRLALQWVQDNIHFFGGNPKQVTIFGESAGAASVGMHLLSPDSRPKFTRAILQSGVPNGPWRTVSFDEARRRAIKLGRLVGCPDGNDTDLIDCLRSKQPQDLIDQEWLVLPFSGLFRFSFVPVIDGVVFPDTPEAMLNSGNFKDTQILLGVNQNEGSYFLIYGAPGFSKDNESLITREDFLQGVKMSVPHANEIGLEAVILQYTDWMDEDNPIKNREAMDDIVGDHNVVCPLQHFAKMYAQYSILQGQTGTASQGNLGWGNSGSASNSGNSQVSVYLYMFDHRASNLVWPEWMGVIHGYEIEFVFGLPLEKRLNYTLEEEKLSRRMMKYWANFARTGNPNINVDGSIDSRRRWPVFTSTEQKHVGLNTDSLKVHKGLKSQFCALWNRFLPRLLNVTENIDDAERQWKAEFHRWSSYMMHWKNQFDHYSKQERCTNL

Work on C#CCOc1ccccc1-c1cc(-c2ccccc2OCC#C)nc(N)n1 yielded an IC50 (Acetylcholinesterase) of 5.19 µM, an IC50 [1] of 11.1 µM and a Ratio IC50 (Homo sapiens) of over 5. The IC50 ([2]; bti-tn-5b1-4) was “Not Active” and the inhibition at 50 µM [3] was under 50%.
With C#CCOc1ccc(-c2cc(-c3cccc(OCC#C)c3)nc(N)n2)cc1 the viability at 24 h, 25 µM [4] was 69.2%, the Activity [5] was “inactive” and the viability at 5 µM (SH-SY5Y [6]) was 59.5%. For the same compound, the IC50 (Acetylcholinesterase) was 1.74 µM, the viability at 25 µM (SH-SY5Y [7]) was 52.3% and the logP [8] was 4.51. For the same compound, the inhibition at 1 µM (SH-SY5Y [9]) was 68.3%, the Activity [10] was “inactive” and the viability at 24 h, 5 µM [11] was 79.6%. The IC50 [1] was 1.49 µM, the Activity [12] was “inactive” and the viability at 24 h, 1 µM [13] was 87.3%. The Ratio IC50 (Homo sapiens) was 16.1, the inhibition [14] was 12.3% and the viability at 1 µM (SH-SY5Y [15]) was 60.5%. For the same compound, the inhibition [16] was 82.8%, the IC50 ([2]; read-out: IC50) was 24.1 µM and the inhibition [17] was “Active”. It also gave an inhibition [18] of 7.35%, an inhibition at 5 µM (SH-SY5Y [19]) of 47.2% and an inhibition [20] of 41.8%. It also gave an inhibition at 25 µM (SH-SY5Y [21]) of 41%.
Compound C#CCOc1ccc(-c2cc(-c3ccc(OCC#C)c(OC)c3)nc(-c3ccccc3)n2)cc1 has an IC50 (Acetylcholinesterase) of 6.99 µM, an IC50 [1] of 15.7 µM and a Ratio IC50 (Homo sapiens) of 1.6. It also gave an IC50 ([2]; read-out: IC50) of 24.9 µM.
With C#CCOc1ccc(-c2cc(-c3ccc(OCC#C)cc3)nc(N)n2)cc1 the viability at 24 h, 25 µM [4] was 72.6%, the Activity [5] was “inactive” and the viability at 5 µM (SH-SY5Y [6]) was 62.4%. It also gave an IC50 (Acetylcholinesterase) of 1.35 µM, a viability at 25 µM (SH-SY5Y [7]) of 53.6% and a logP [8] of 4.52. For the same compound, the inhibition at 1 µM (SH-SY5Y [9]) was 89.8%, the Activity [10] was “inactive” and the viability at 24 h, 5 µM [11] was 73%. For the same compound, the IC50 [1] was 3.3 µM, the Activity [12] was “inactive” and the viability at 24 h, 1 µM [13] was 79%. For the same compound, the Ratio IC50 (Homo sapiens) was 9.7, the inhibition [14] was 10.2% and the viability at 1 µM (SH-SY5Y [15]) was 66.6%. It also gave an inhibition [16] of 66.5%, an IC50 ([2]; read-out: IC50) of 32.1 µM and an inhibition [18] of 3.4%. For the same compound, the inhibition at 5 µM (SH-SY5Y [19]) was 30%, the inhibition [20] was 42.4% and the inhibition at 25 µM (SH-SY5Y [21]) was 25.9%.
Work on C#CCOc1ccc(-c2cc(-c3ccc(OCC#C)c(OC)c3)nc(N)n2)cc1 yielded an IC50 (Acetylcholinesterase) of 4.58 µM, an IC50 [1] of 20 µM and a Ratio IC50 (Homo sapiens) of over 3. The IC50 ([2]; bti-tn-5b1-4) was “Not Active” and the inhibition at 50 µM [3] was under 50%.
Compound C#CCOc1ccc(-c2cc(-c3ccccc3OCC#C)nc(C)n2)cc1 has an IC50 (Acetylcholinesterase) of 2.56 µM, an IC50 [1] of 18.1 µM and a Ratio IC50 (Homo sapiens) of 1.3. The IC50 ([2]; read-out: IC50) was 23.2 µM.
In the case of C#CCOc1ccc(-c2cc(-c3ccccc3OCC#C)nc(N)n2)cc1, the IC50 (Acetylcholinesterase) is reported as 1.81 µM, the IC50 [1] is reported as 22.1 µM and the Ratio IC50 (Homo sapiens) is reported as 1.3. The IC50 ([2]; read-out: IC50) was 28.6 µM.
For C#CCOc1ccc(-c2cc(-c3ccc(OCC#C)cc3)nc(-c3ccccc3)n2)cc1, the IC50 (Acetylcholinesterase) was 7.53 µM, the IC50 [1] was 12.3 µM and the Ratio IC50 (Homo sapiens) was 2.1. It also gave an IC50 ([2]; read-out: IC50) of 25.6 µM.
In the case of C#CCOc1ccc(-c2cc(-c3cccc(OCC#C)c3)nc(-c3ccccc3)n2)cc1, the IC50 (Acetylcholinesterase) is reported as 4.39 µM, the IC50 [1] is reported as 17.7 µM and the Ratio IC50 (Homo sapiens) is reported as 1.5. For the same compound, the IC50 ([2]; read-out: IC50) was 25.8 µM.
